Data set [1] relates to L1210. Kind of data set: Antitumor activity against mouse L1210 cells allografted in ip dosed C3H/DBA2 F1 mouse assessed as optimum dose required to increase in maximum life span administered as qd for 5 days. Type of data set: functional. The procedure, abridged: (§1)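 Mice: C3H/DBA2 F1 hybrids, 18.5-22.5 g, inoculated ip with 10⁵ L1210 cells on day 1. Treatment ip daily for 5 days from 24 h later, dose in 0.2 ml water (suspended or dissolved). T/C = ratio of mean life spans, treated vs control; optimum dose gives maximum T/C.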

In data set [2] the test system is L1210. The data set can be described thus: Antitumor activity against mouse L1210 cells allografted in C3H/DBA2 F1 mouse assessed as increase in life span at optimum dose, ip qd administered for 5 days relative to control. Type of data set: functional. The method in brief: as §1
A short description of data set [3]: Dissociation constant, pKa of the compound. Type of data set: physicochemical.

The T/C is the result in the treated group divided by that in the control group, in per cent. One may read the pKa as the pH at which an ionisable group is half protonated. High values mean a group that holds its proton tightly, low ones a group that gives up its proton readily.

As to `CS(=O)(=O)Nc1ccc(Nc2c3ccccc3nc3ccc(N)cc23)cc1`, the Activity in data set [1] came to 2.5 mg/kg/day. Besides, the T/C in data set [2] was 181%.
Regarding `C[n+]1c2ccccc2c(Nc2ccccc2)c2cc(N)ccc21`, the Activity in data set [1] stood at 14 mg/kg/day. Moreover, the T/C in data set [2] came to 162%.
As for `CC(=O)Nc1ccc2c(c1)c(Nc1ccc(NS(C)(=O)=O)cc1)c1ccccc1[n+]2C`, the Activity in data set [1] is 6 mg/kg/day. The T/C in data set [2] amounted to 181%.
With `C[n+]1c2ccccc2c(Nc2ccccc2)c2ccc([N+](=O)[O-])cc21`, in data set [1], the Activity is listed as more than 500 mg/kg/day.
For the compound `CCS(=O)(=O)Nc1ccc(Nc2c3ccccc3[n+](C)c3ccc(Cl)cc23)c(OC)c1`, the Activity in data set [1] is listed as 60 mg/kg/day. In data set [2], the T/C came out at 166%.
Consider `C[n+]1c2ccccc2c(Nc2ccc(NS(C)(=O)=O)cc2)c2ccc([N+](=O)[O-])cc21`, for which the Activity in data set [1] was more than 500 mg/kg/day.
As for `CC(=O)Nc1cccc(Nc2c3ccccc3[n+](C)c3ccccc23)c1`, the Activity in data set [1] stood at 67 mg/kg/day. The T/C in data set [2] worked out at 132%.
For `COc1cc(NS(C)(=O)=O)ccc1Nc1c2ccccc2nc2ccccc12` [AMSACRINE], in that order: 12 mg/kg/day and 196%.
Consider `C[n+]1c2ccccc2c(Nc2ccc(S(N)(=O)=O)cc2)c2ccccc21`, for which, in data set [1], the Activity is given as more than 500 mg/kg/day.
Take `CS(=O)(=O)Nc1ccc(Nc2c3ccccc3nc3cc([N+](=O)[O-])ccc23)cc1`: the Activity in data set [1] is 250 mg/kg/day. Besides, in data set [2], the T/C turned out to be 127%.
For `Cn1ccc(=N)cc1`, the pKa in data set [3] worked out at 12.5.
Take `CC(=O)Nc1ccc2c(Nc3ccc(NS(C)(=O)=O)cc3)c3ccccc3[n+](C)c2c1`: the Activity in data set [1] amounted to 15 mg/kg/day. In addition, the T/C in data set [2] was 134%.
As for `c1ccc(Nc2c3ccccc3nc3ccccc23)cc1`, the Activity in data set [1] is more than 500 mg/kg/day.
Regarding `Nc1cccc(Nc2c3ccccc3nc3ccccc23)c1`, the Activity in data set [1] amounted to 40 mg/kg/day. Also, in data set [2], the T/C came to 146%.
For `COc1cc(NS(C)(=O)=O)ccc1Nc1c2ccccc2nc2ccc(Br)cc12` the same measures were 6 mg/kg/day and 219%.
For `COc1cc(NS(C)(=O)=O)ccc1Nc1c2ccccc2[n+](C)c2ccc(Br)cc12`, in that order: 12 mg/kg/day and 158%.
As for `CCS(=O)(=O)Nc1ccc(Nc2c3ccccc3nc3ccccc23)cc1`, in data set [1], the Activity is recorded as 150 mg/kg/day. In addition, in data set [2], the T/C was found to be 183%.
On to `CCCS(=O)(=O)Nc1ccc(Nc2c3ccccc3[n+](C)c3ccccc23)cc1`, for which the Activity in data set [1] is on record as more than 500 mg/kg/day.
For the compound `C[n+]1c2ccccc2c(Nc2ccc(NS(C)(=O)=O)cc2)c2ccccc21`, the Activity in data set [1] turned out to be 95 mg/kg/day. Besides, in data set [2], the T/C came to 184%.
For `C[n+]1c2ccccc2c(Nc2ccccc2)c2ccc(N)cc21`, in that order: 20 mg/kg/day and 148%.
In the case of `COc1cc(NS(C)(=O)=O)ccc1Nc1c2ccccc2nc2ccc(Cl)cc12`, the Activity in data set [1] was found to be 10 mg/kg/day. Besides, in data set [2], the T/C is 172%.
For `CCCS(=O)(=O)Nc1ccc(Nc2c3ccccc3nc3ccccc23)cc1`, in that order: 225 mg/kg/day and 134%.
Regarding `Cn1ccc(=N)c2ccccc21`, the pKa in data set [3] is 12.4.
For `Nc1ccc(Nc2c3ccccc3nc3ccccc23)cc1`, in data set [1], the Activity was 33 mg/kg/day. Moreover, the T/C in data set [2] was 172%.
As to `CC(=O)Nc1cccc(Nc2c3ccccc3nc3ccccc23)c1`, in data set [1], the Activity was 30 mg/kg/day. Moreover, the T/C in data set [2] worked out at 133%.
For `C[n+]1c2ccccc2c(Nc2ccc(NS(C)(=O)=O)cc2)c2ccc(N)cc21`, in that order: 5 mg/kg/day and 167%.
For `COc1cc(NS(C)(=O)=O)ccc1Nc1c2ccccc2[n+](C)c2ccccc12`, in that order: 12 mg/kg/day and 172%.
For `C[n+]1c2ccccc2c(Nc2ccc(NS(C)(=O)=O)cc2)c2cc(N)ccc21`, in that order: 1.25 mg/kg/day and 180%.
On to `C[n+]1c2ccccc2c(Nc2ccccc2)c2ccccc21`, for which the Activity in data set [1] is listed as more than 500 mg/kg/day.
Take `CC(=O)Nc1ccc2c(c1)c(Nc1ccccc1)c1ccccc1[n+]2C`: the Activity in data set [1] was 22 mg/kg/day. In data set [2], the T/C stood at 158%.
`NS(=O)(=O)c1ccc(Nc2c3ccccc3nc3ccccc23)cc1`: the Activity in data set [1] is more than 500 mg/kg/day.
`CC(=O)Nc1ccc2nc3ccccc3c(Nc3ccc(NS(C)(=O)=O)cc3)c2c1`: the Activity in data set [1] was found to be 13 mg/kg/day. Besides, the T/C in data set [2] amounted to 214%.
On to `COc1cc(NS(C)(=O)=O)ccc1Nc1c2ccccc2[n+](C)c2ccc(Cl)cc12`, for which, in data set [1], the Activity came to 12 mg/kg/day. In addition, in data set [2], the T/C worked out at 179%.
For `C[n+]1c2ccccc2c(Nc2ccc(N)cc2)c2ccccc21` the same measures were 75 mg/kg/day and 163%.
`NC(=O)c1ccc(Nc2c3ccccc3nc3ccccc23)cc1`: the Activity in data set [1] is given as more than 500 mg/kg/day.
Regarding `CS(=O)(=O)Nc1ccc(Nc2c3ccccc3nc3cc(N)ccc23)cc1`, in data set [1], the Activity came out at 25 mg/kg/day. Further, the T/C in data set [2] came to 178%.
Regarding `CCCCS(=O)(=O)Nc1ccc(Nc2c3ccccc3[n+](C)c3ccccc23)cc1`, the Activity in data set [1] is listed as more than 500 mg/kg/day.
In the case of `CCS(=O)(=O)Nc1ccc(Nc2c3ccccc3[n+](C)c3ccccc23)cc1`, in data set [1], the Activity came out at 110 mg/kg/day. For the same compound, in data set [2], the T/C is reported as 166%.
For `CC(=O)Nc1ccc2c(Nc3ccc(NS(C)(=O)=O)cc3)c3ccccc3nc2c1`, in that order: 375 mg/kg/day and 147%.
For the compound `CCCCS(=O)(=O)Nc1ccc(Nc2c3ccccc3nc3ccccc23)cc1`, the Activity in data set [1] is reported as more than 500 mg/kg/day.
For `CS(=O)(=O)Nc1ccc(Nc2c3ccccc3nc3ccc(Br)cc23)cc1`, the Activity in data set [1] amounted to 35 mg/kg/day. Moreover, in data set [2], the T/C worked out at 165%.
For `CC(=O)Nc1ccc2c(Nc3ccccc3)c3ccccc3[n+](C)c2c1` the same measures were 50 mg/kg/day and 126%.
As for `C[n+]1c2ccccc2c(Nc2ccc(C(N)=O)cc2)c2ccccc21`, the Activity in data set [1] is more than 500 mg/kg/day.
As to `C[n+]1c2ccccc2c(Nc2ccc(NS(C)(=O)=O)cc2)c2cc(Br)ccc21`, the Activity in data set [1] is reported as 47 mg/kg/day. Also, the T/C in data set [2] is reported as 168%.
`CS(=O)(=O)Nc1ccc(Nc2c3ccccc3nc3ccccc23)cc1`: the Activity in data set [1] turned out to be 45 mg/kg/day. For the same compound, the T/C in data set [2] amounted to 207%.
Consider `C[n+]1c2ccccc2c(Nc2cccc(N)c2)c2ccccc21`, for which the Activity in data set [1] came to 120 mg/kg/day. The T/C in data set [2] amounted to 137%.

These data come from ChEMBL document CHEMBL3272175, “Potential antitumor agents. 17. 9-Anilino-10-methylacridinium salts” (J Med Chem, 1976).
